Reference: article PMC7255057 (Journal of medicinal chemistry, 2019)
pKd: −log10 of the molar value.

Tests used:
[1] = molecular target: T1, human serum albumin (HSA) (Homo sapiens, UniProt P02768); assay: ANS fluorescence binding and competition on HSA; details: for displacement of ANS from HSA: 2.5 μM HSA with 5 or 100 μM ANS
Procedure, shortened: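 Fluorescence competition with 2.5 μM HSA and 5 or 100 μM ANS. The test compound was titrated over a concentration range. Excitation was 360 nm, with emission read at 460 and 480 nm to detect blue shifts. Signals were normalised between ANS alone (minimum) and HSA:ANS (maximum). ANS stoichiometry and affinity on HSA were set beforehand by a Sudlow-type titration.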

[2] = molecular target: T2, EPAC1CBD (Homo sapiens, UniProt O95398); assay: Nonspecific interaction with EPAC1CBD by global NH-HSQC intensity losses; format: binding; details: for type of aggregation-based inhibitor: NMR intensity losses and DLS
T2 sequence (O95398 149-318 isoform O95398-3): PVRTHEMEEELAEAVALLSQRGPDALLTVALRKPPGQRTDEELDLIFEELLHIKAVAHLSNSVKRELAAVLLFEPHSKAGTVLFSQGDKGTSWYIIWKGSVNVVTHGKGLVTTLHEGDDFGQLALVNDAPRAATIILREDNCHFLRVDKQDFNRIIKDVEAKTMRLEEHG

[3] = molecular target: T2, EPAC1CBD; assay: DLS volume profile of EPAC1CBD in presence of ESIs; format: binding
[4] = molecular target: T3, EPAC1CBD (cAMP-binding domain of hEPAC1, residues 149–318) (Homo sapiens, UniProt O95398); assay: NH-HSQC chemical shift titration of EPAC1CBD
T3 sequence (O95398 149-318 isoform O95398-3): T2 sequence (O95398 149-318 isoform O95398-3)
Procedure, shortened: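 100 μM human EPAC1 CBD (residues 149–318) in Tris NMR buffer was titrated with test compound, with or without HSA, and read by 1H-15N HSQC. DMSO was 0.5% per 100 μM compound. Compounded chemical-shift changes from 35 residues were least-squares fitted at 1:1, with ΔCCSmax free or fixed, to give Kd or apparent Kd. Peak intensities were normalised to the compound-free sample and averaged (I/I0).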

[5] = molecular target: T1, human serum albumin (HSA); assay: 13C-oleic acid displacement assay on HSA; format: binding; details: 250 μM HSA, 1.5 mM OA
Procedure, shortened: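 Recombinant globulin- and fatty-acid-free HSA at 250 μM in 20 mM NaPO4 pH 7.6, 50 mM NaCl in 99.9% D2O, held 37 °C 30 min. 13C-oleic acid (100 mM stock in DMSO-d6, warmed 50 °C 10 min) added to 1.5 mM final, then 37 °C 2 h. {13C–1H}-HSQC recorded with and without test compound at 298 K; site peaks A–H losing intensity mark displacement.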

[6] = Transmission electron microscopy of aggregates; format: physicochemical; details: 200 μM
Procedure, shortened: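 Aggregate samples were applied to 400-mesh copper grids freshly coated with continuous amorphous carbon and glow-discharged at 5 mA for 15 s beforehand. Grids were imaged by transmission electron microscopy on a side-mounted cooled 4-megapixel CCD camera.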

[7] = molecular target: human serum albumin (HSA) Sudlow sites (Homo sapiens, UniProt P02768); assay: Fluorescence competition with dansylated amino acids; format: binding
Sequence of human serum albumin (HSA) Sudlow sites (P02768 25-609): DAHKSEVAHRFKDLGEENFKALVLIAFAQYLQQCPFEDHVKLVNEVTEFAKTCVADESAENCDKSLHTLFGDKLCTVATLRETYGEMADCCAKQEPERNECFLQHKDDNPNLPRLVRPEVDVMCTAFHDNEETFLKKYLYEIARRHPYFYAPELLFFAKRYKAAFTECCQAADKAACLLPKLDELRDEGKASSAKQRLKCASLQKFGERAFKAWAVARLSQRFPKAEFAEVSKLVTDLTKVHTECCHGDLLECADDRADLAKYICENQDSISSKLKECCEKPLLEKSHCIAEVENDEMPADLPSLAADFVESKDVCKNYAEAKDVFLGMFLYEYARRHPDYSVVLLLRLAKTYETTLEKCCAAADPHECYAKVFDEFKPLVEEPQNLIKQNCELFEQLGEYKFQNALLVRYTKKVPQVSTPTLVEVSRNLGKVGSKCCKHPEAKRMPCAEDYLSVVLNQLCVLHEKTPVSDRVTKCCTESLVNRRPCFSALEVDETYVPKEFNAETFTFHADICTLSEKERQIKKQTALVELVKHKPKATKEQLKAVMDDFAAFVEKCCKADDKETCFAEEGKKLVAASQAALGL
Procedure, shortened: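 Dansylated arginine (Sudlow site 1, 1:1) or dansylated phenylalanine (sites 1 and 2) fluorescence with recombinant fatty-acid-free HSA on a plate reader. Excitation was 370 for both probes, with emission at 460 (DanR) or 480 nm (DanF). Probe affinity and stoichiometry came from direct titration. Competitions used 2.5 μM HSA with 100 μM probe and were least-squares fitted assuming no extra sites.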

[8] = Dynamic light scattering of aggregates/micelles; format: physicochemical; details: for aggregate size range (DLS intensity profile): 500 μM, 2.5% DMSO; for aggregates detectable by DLS in presence of HSA: with HSA
[9] = SPR on nonfunctionalized gold nanoparticle sensor; format: physicochemical; details: for SPR signal relative to DMSO control: 50 μM and 250 μM, 1.25% DMSO

T1 sequence (P02768 25-609): as above

With `O=S(=O)(O)c1cccc2cccc(Nc3ccccc3)c12` [ANS, 8-anilinonaphthalene-1-sulfonic acid] the “ANS binding stoichiometry and affinity for HSA” value ([1]; Scatchard plot) was “binds up to four sites on HSA with low micromolar affinity”.

In the case of `C[C@@H]1CCc2c(cc(Br)c(F)c2Br)N1C=O` [CE3F4R], the “EPAC1CBD NH-HSQC signal/intensity loss” value [2] was “no more than that caused by DMSO”, the “type of aggregation-based inhibitor” value [2] was “Type A” and the “change of EPAC1CBD DLS volume profile” value ([3]; below or above CAC) was “does not result in any major change in the volume profile of EPAC1CBD”. The “increase of apparent Kd for EPAC1CBD binding caused by HSA” value ([4]; CE3F4R titration with vs without HSA) was 5–10 fold, the “concentration at which dissociation from EPAC1CBD starts” value ([4]; presence of HSA) was no less than 750 µM and the “displacement of 13C-oleic acid from HSA” value [5] was “displace OA at multiple sites”. The “aggregate morphology (TEM)” value [6] was “more amorphous morphology”, the “displacement of dansylated amino acids from HSA” value ([7]; concentrations below CAC) was “ineffective at displacing either of the dansylated amino acids from HSA” and the “displacement of ANS from HSA” value [1] was “unable to displace ANS”. For the same compound, the “aggregate size range (DLS intensity profile)” value [8] was 90–600 nm, the “coaggregate size with TX (DLS)” value ([8]; TX:CE3F4R 1:2 (0.0075% TX, 200 μM CE3F4R)) was “around 70 nm” and the “aggregates detectable by DLS in presence of HSA” value [8] was “no detectable aggregates in the presence of HSA”. For the same compound, the “SPR signal relative to DMSO control” value [9] was “no significant change in SPR signal”.

`CN(C)c1cccc2c(S(=O)(=O)N[C@@H](CCCN=C(N)N)C(=O)O)cccc12` [DanR, dansyl-arginine] gave a pKd ([7]; read-out: Kd for HSA Sudlow's Site I, fluorescence titration) of roughly 4.60.

In the case of `CC(C)(C)c1cc(C(=O)/C(C#N)=N/Nc2cccc(Cl)c2)no1` [ESI-09], the “EPAC1CBD NH-HSQC signal/intensity loss” value [2] was “substantial signal losses for EPAC1CBD peaks”, the “type of aggregation-based inhibitor” value [2] was “type B” and the “ESI-09 concentration giving similar signal loss in presence of HSA” value ([2]; compared with 100 μM ESI-09 without HSA) was “around 400 μM”. For the same compound, the “increase of EPAC1CBD HSQC intensities in presence of HSA” value ([2]; most ESI-09 concentrations) was 30–40%, the “increase of EPAC1CBD size profile (DLS)” value ([3]; ESI concentration above CAC) was “up to 5 nm” and the “EPAC1CBD chemical shift changes with HSA relative to those without HSA” value ([4]; 100 μM ESI-09) was less than 20%. For the same compound, the “reduction of average chemical shift changes with HSA vs without HSA” value ([4]; ESI-09 concentration yielding similar intensity losses) was ~ 30%, the “displacement of 13C-oleic acid from HSA” value [5] was “displace OA at multiple sites” and the “aggregate morphology (TEM)” value [6] was “spherical micellar morphology”. The “displacement of ANS from HSA” value [1] was “can fully displace even large excesses of ANS at low micromolar concentrations”, the “aggregate size range (DLS intensity profile)” value [8] was 90–600 nm and the “aggregates detectable by DLS in presence of HSA” value [8] was “no detectable aggregates in the presence of HSA”. For the same compound, the “SPR signal relative to DMSO control” value [9] was “significant difference for ESI-09 when injected at a concentration that is above its CAC”, the “SPR signal with HSA relative to HSA and DMSO control” value ([9]; 250 μM ESI-09 with 25 μM HSA) was “no significant SPR signal increase” and the “SPR signal with HSA relative to HSA and DMSO reference” value ([9]; 500 μM ESI-09 with 25 μM HSA) was “SPR signal significantly increases”.

With Triton X-100 [TX] the “EPAC1CBD NH-HSQC signal/intensity loss” value [2] was “no significant chemical shift changes or intensity losses” and the “average aggregate/micelle diameter (DLS)” value ([8]; compound in isolation) was “about 10 nm”.
